Reference: ChEMBL document CHEMBL1165943, “Design and synthesis of new anticancer pyrimidines with multiple-kinase inhibitory effect” (Bioorg Med Chem, 2010)

Columns and labels:
Assay type in all cases: functional
MOLT-4 = experiment: Cytotoxicity against human MOLT4 cells assessed as cell growth at 10 uM; conditions: Homo sapiens, MOLT-4; read-out: Activity
Method in brief: (§1)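 Single-dose screen at 10 μM across the 60-cell-line panel. Cells grown in RPMI 1640 with 5% FBS and 2 mM L-glutamine, seeded at 5,000–40,000 cells/well according to doubling time, and treated 24 h later. Exposure lasted 48 h at 37 °C, 5% CO₂. Adherent cells were fixed with cold TCA, suspension cells were fixed settled, and both were stained with SRB and read at 515 nm. Growth % was recorded, with inhibition % = 100 − growth %.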

KM12 = experiment: Cytotoxicity against human KM12 cells assessed as cell growth at 10 uM; conditions: Homo sapiens, KM12; read-out: Activity; method in brief: as §1
UACC-62 = experiment: Cytotoxicity against human UACC62 cells assessed as cell growth at 10 uM; conditions: Homo sapiens, UACC-62; read-out: Activity; method in brief: as §1
NCI/ADR-RES = experiment: Cytotoxicity against human NCI/ADR-RES cells assessed as cell growth at 10 uM; conditions: Homo sapiens, NCI/ADR-RES; read-out: Activity; method in brief: as §1
IGROV-1 = experiment: Cytotoxicity against human IGROV1 cells assessed as cell growth at 10 uM; conditions: Homo sapiens, IGROV-1; read-out: Activity; method in brief: as §1
OVCAR-3 = experiment: Cytotoxicity against human OVCAR-3 cells assessed as cell growth at 10 uM; conditions: Homo sapiens, OVCAR-3; read-out: Activity; method in brief: as §1
SK-MEL-2 = experiment: Cytotoxicity against human SK-MEL-2 cells assessed as cell growth at 10 uM; conditions: Homo sapiens, SK-MEL-2; read-out: Activity; method in brief: as §1
U-251 = experiment: Cytotoxicity against human U251 cells assessed as cell growth at 10 uM; conditions: Homo sapiens, U-251; read-out: Activity; method in brief: as §1
DU-145 = experiment: Cytotoxicity against human DU145 cells assessed as cell growth at 10 uM; conditions: Homo sapiens, DU-145; read-out: Activity
Method in brief: (§2)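 Single-concentration screen at 10 μM across the 60-cell-line panel (nine tissue types); growth percentage recorded per cell line, with inhibition taken as 100 minus growth percentage.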

HCT-116 = experiment: Cytotoxicity against human HCT116 cells assessed as cell growth at 10 uM; conditions: Homo sapiens, HCT-116; read-out: Activity; method in brief: as §2
SR = experiment: Cytotoxicity against human SR cells assessed as cell growth at 10 uM; conditions: Homo sapiens, SR; read-out: Activity; method in brief: as §1
HT-29 = experiment: Cytotoxicity against human HT-29 cells assessed as cell growth at 10 uM; conditions: Homo sapiens, HT-29; read-out: Activity; method in brief: as §2
OVCAR-4 = experiment: Cytotoxicity against human OVCAR4 cells assessed as cell growth at 10 uM; conditions: Homo sapiens, OVCAR-4; read-out: Activity; method in brief: as §1
A498 = experiment: Cytotoxicity against human A498 cells assessed as cell growth at 10 uM; conditions: Homo sapiens, A498; read-out: Activity; method in brief: as §2
HOP-62 = experiment: Cytotoxicity against human HOP62 cells assessed as cell growth at 10 uM; conditions: Homo sapiens, HOP-62; read-out: Activity; method in brief: as §2
T47D = experiment: Cytotoxicity against human T47D cells assessed as cell growth at 10 uM; conditions: Homo sapiens, T47D; read-out: Activity; method in brief: as §1
SF-268 = experiment: Cytotoxicity against human SF268 cells assessed as cell growth at 10 uM; conditions: Homo sapiens, SF-268; read-out: Activity; method in brief: as §1
MCF7 = experiment: Cytotoxicity against human MCF7 cells assessed as cell growth at 10 uM; conditions: Homo sapiens, MCF7; read-out: Activity; method in brief: as §1
OVCAR-8 = experiment: Cytotoxicity against human OVCAR8 cells assessed as cell growth at 10 uM; conditions: Homo sapiens, OVCAR-8; read-out: Activity; method in brief: as §1
NCI-H522 = experiment: Cytotoxicity against human NCI-H522 cells assessed as cell growth at 10 uM; conditions: Homo sapiens, NCI-H522; read-out: Activity; method in brief: as §1
CAKI-1 = experiment: Cytotoxicity against human Caki1 cells assessed as cell growth at 10 uM; conditions: Homo sapiens, CAKI-1; read-out: Activity; method in brief: as §2
SF-539 = experiment: Cytotoxicity against human SF539 cells assessed as cell growth at 10 uM; conditions: Homo sapiens, SF-539; read-out: Activity; method in brief: as §1
UO-31 = experiment: Cytotoxicity against human UO31 cells assessed as cell growth at 10 uM; conditions: Homo sapiens, UO-31; read-out: Activity; method in brief: as §1
786-0 = experiment: Cytotoxicity against human 786-0 cells assessed as cell growth at 10 uM; conditions: Homo sapiens, 786-0; read-out: Activity; method in brief: as §2
SNB-75 = experiment: Cytotoxicity against human SNB75 cells assessed as cell growth at 10 uM; conditions: Homo sapiens, SNB-75; read-out: Activity; method in brief: as §1
BT-549 = experiment: Cytotoxicity against human BT549 cells assessed as cell growth at 10 uM; conditions: Homo sapiens, BT-549; read-out: Activity; method in brief: as §2
HL-60(TB) = experiment: Cytotoxicity against human HL-60(TB) cells assessed as cell growth at 10 uM; conditions: Homo sapiens, HL-60; read-out: Activity
Method in brief: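 Single-concentration 10 µM screen of HL-60(TB) within the 60-line panel, grown in RPMI 1640 with 5% FBS. The drug from DMSO stock is incubated 48 h at 37 °C, settled cells are TCA-fixed and SRB-stained, and absorbance is read at 515 nm. Percent growth is reported, and inhibition % is taken as 100 minus growth %.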

NCI-H226 = experiment: Cytotoxicity against human NCI-H226 cells assessed as cell growth at 10 uM; conditions: Homo sapiens, NCI-H226; read-out: Activity; method in brief: as §1
MDA-MB-468 = experiment: Cytotoxicity against human MDA-MB-468 cells assessed as cell growth at 10 uM; conditions: Homo sapiens, MDA-MB-468; read-out: Activity; method in brief: as §1
NCI-H23 = experiment: Cytotoxicity against human NCI-H23 cells assessed as cell growth at 10 uM; conditions: Homo sapiens, NCI-H23; read-out: Activity; method in brief: as §1
HCC 2998 = experiment: Cytotoxicity against human HCC2998 cells assessed as cell growth at 10 uM; conditions: Homo sapiens, HCC 2998; read-out: Activity; method in brief: as §2
[1] = Growth inhibition of human NCI60 cells at 10 uM after 48 hrs by sulforhodamine B assay relative to control; conditions: Homo sapiens, NCI60, 48 h; read-out: GI
Method in brief: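 Single 10 µM dose across the 60-line panel for 48 h, with the same culture, TCA fixation and SRB 515 nm read-out. Inhibition % = 100 − growth %, given as the mean over the 60 cell lines.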

MDA-MB-231 = experiment: Cytotoxicity against human MDA-MB-231 cells assessed as cell growth at 10 uM; conditions: Homo sapiens, MDA-MB-231; read-out: Activity; method in brief: as §1
ACHN = experiment: Cytotoxicity against human ACHN cells assessed as cell growth at 10 uM; conditions: Homo sapiens, ACHN; read-out: Activity; method in brief: as §2
LOX IMVI = experiment: Cytotoxicity against human LOXIMVI cells assessed as cell growth at 10 uM; conditions: Homo sapiens, LOX IMVI; read-out: Activity; method in brief: as §1
HCT-15 = experiment: Cytotoxicity against human HCT15 cells assessed as cell growth at 10 uM; conditions: Homo sapiens, HCT-15; read-out: Activity; method in brief: as §2
K562 = experiment: Cytotoxicity against human K562 cells assessed as cell growth at 10 uM; conditions: Homo sapiens, K562; read-out: Activity; method in brief: as §1

Compound	growth at 10 µM (MOLT-4) [%]	growth at 10 µM (KM12) [%]	growth at 10 µM (UACC-62) [%]	growth at 10 µM (NCI/ADR-RES) [%]	growth at 10 µM (IGROV-1) [%]	growth at 10 µM (OVCAR-3) [%]	growth at 10 µM (SK-MEL-2) [%]	growth at 10 µM (U-251) [%]	growth at 10 µM (DU-145) [%]	growth at 10 µM (HCT-116) [%]	growth at 10 µM (SR) [%]	growth at 10 µM (HT-29) [%]	growth at 10 µM (OVCAR-4) [%]	growth at 10 µM (A498) [%]	growth at 10 µM (HOP-62) [%]	growth at 10 µM (T47D) [%]	growth at 10 µM (SF-268) [%]	growth at 10 µM (MCF7) [%]	growth at 10 µM (OVCAR-8) [%]	growth at 10 µM (NCI-H522) [%]	other results
c1ccc(-c2ccc(-c3ccnc(Nc4ccc(N(c5ccccc5)c5ccccc5)cc4)n3)cn2)cc1	91.2	97	96.9	125	67.2	125	102	87.2	115	40.6	38.7	89.5	93.4	96.2	122	111	90	96.6	79.5	94	growth at 10 µM (CAKI-1): 83.7%; growth at 10 µM (SF-539): 84.2%; growth at 10 µM (UO-31): 72.4%; growth at 10 µM (786-0): 71.5%; growth at 10 µM (SNB-75): 102%; growth at 10 µM (BT-549): 102%; growth at 10 µM (HL-60(TB)): 91.8%; growth at 10 µM (NCI-H226): 115%; growth at 10 µM (MDA-MB-468): 105%; growth at 10 µM (NCI-H23): 145%; growth at 10 µM (HCC 2998): 112%; inhibition of growth at 10 µM [1]: 0.97%; growth at 10 µM (MDA-MB-231): 123%; growth at 10 µM (ACHN): 96.5%; growth at 10 µM (LOX IMVI): 131%; growth at 10 µM (HCT-15): 102%; growth at 10 µM (K562): 94.9%
FC(F)(F)c1cc(Nc2nccc(-c3ccc(Nc4ccccc4)nc3)n2)cc(C(F)(F)F)c1	87.6	112	99.1	102	102	119	92.1	104	111	108	90	99.8	105	104	94	84.5	107	75.4	97.2	96.5	growth at 10 µM (CAKI-1): 98%; growth at 10 µM (SF-539): 94.9%; growth at 10 µM (UO-31): 79.5%; growth at 10 µM (786-0): 105%; growth at 10 µM (SNB-75): 86.5%; growth at 10 µM (BT-549): 105%; growth at 10 µM (HL-60(TB)): 105%; growth at 10 µM (NCI-H226): 98%; growth at 10 µM (MDA-MB-468): 89.6%; growth at 10 µM (NCI-H23): 98.2%; growth at 10 µM (HCC 2998): 100%; inhibition of growth at 10 µM [1]: 0.2%; growth at 10 µM (MDA-MB-231): 97.5%; growth at 10 µM (ACHN): 91.3%; growth at 10 µM (LOX IMVI): 103%; growth at 10 µM (HCT-15): 97.4%; growth at 10 µM (K562): 92.9%
CC(=O)c1ccccc1-c1ccc(-c2ccnc(NC(=O)Nc3cc(N4CCOCC4)cc(C(F)(F)F)c3)n2)cn1	87.1	90.4	76	58.1	70.8	123	60.8	56.4	45.3	63	86.2	33.1	27.5	107	7.86	79.8	63.9	75	43	60.2	growth at 10 µM (CAKI-1): 83.5%; growth at 10 µM (SF-539): 44.3%; growth at 10 µM (UO-31): 92.1%; growth at 10 µM (786-0): 47.3%; growth at 10 µM (SNB-75): 8.55%; growth at 10 µM (BT-549): 51.7%; growth at 10 µM (HL-60(TB)): 95.7%; growth at 10 µM (NCI-H226): 39.4%; growth at 10 µM (MDA-MB-468): 82.1%; growth at 10 µM (NCI-H23): 58.5%; growth at 10 µM (HCC 2998): 106%; inhibition of growth at 10 µM [1]: 38.4%; growth at 10 µM (MDA-MB-231): 30.1%; growth at 10 µM (ACHN): 45.7%; growth at 10 µM (LOX IMVI): 44.7%; growth at 10 µM (HCT-15): 84.2%; growth at 10 µM (K562): 83.3%
